Source: ChEMBL document CHEMBL4425094, “Novel Benzo[a]quinolizidine Analogs Induce Cancer Cell Death through Paraptosis and Apoptosis” (J Med Chem, 2016)
The source made the active and inactive calls. No cut-off for these calls is given here.

How the values were obtained:
[1] = system: PC-3; test: Induction of ER stress in human PC3 cells assessed as activation of XBPI mRNA incubated for 22 hrs after ER stress inhibitor 4-PBA exposure for 2 hrs by Western blot analysis; assay type: functional, cell-based
Method in brief: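 PC3 cells pretreated 2 h with 4-PBA (100 μM), then compound added for a further 22 h. Viability measured by MTT. GRP78 assessed by Western blot, along with XBP1 mRNA splicing analysis. Morphology by phase contrast.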

[2] = system: PC-3; test: Induction of apoptosis in human PC3 cells assessed as viable cells at 0.5 uM after 24 hrs by Annexin V-FITC/propidium iodide based flow cytometric analysis (reference value: 95.4 %); assay type: functional; settings: PC-3, 24 h, read-out: Activity
Method in brief: (§1)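 PC3 cells exposed to 0.5, 1 or 2 μM for 24 h, then stained with Annexin V-FITC and PI and analyzed by FACSCalibur flow cytometry. Populations assigned as necrotic (Annexin V−/PI+), late apoptotic (double positive), normal (Annexin V−/PI−) and early apoptotic (Annexin V+/PI−). DMSO vehicle control.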

[3] = system: PC-3M; test: Antitumor activity against human PC3M-lluc-C6 cells xenografted in athymic Balb/c mouse assessed as tumor growth inhibition at 15 mg/kg, ip administered every 2 days for 18 days; assay type: functional; settings: read-out: TGI
[4] = system: PC-3; test: Induction of autophagy in human PC3 cells transfected with mRFP-GFP-LC3 assessed as pervacuolar distribution of LC3 at 1 uM after 8 hrs by fluorescence microscopic analysis; assay type: functional, cell-based
Method in brief: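 PC3 cells transfected with an mRFP-GFP-LC3 reporter plasmid, then treated 8 h with 1 μM test agent or 0.5 μM rapamycin (autophagy inducer). Imaged by confocal fluorescence microscopy: yellow puncta (overlapping red/green) scored as autophagosomes, red-only puncta as autolysosomes, since GFP is quenched in acidic lysosomes.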

[5] = system: PC-3M; test: Antiproliferation activity against human PC3M-lluc-C6 cells xenografted in athymic Balb/c mouse assessed as decrease in cell viability at 15 mg/kg, ip administered every 2 days for 18 days by H and E staining based microscopic analysis; assay type: functional, organism-based
Method in brief: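 Male BALB/c-nu mice, 6 weeks old, each given 5 × 10^6 PC3M-luc-C6 cells subcutaneously in the right anterior flank. At ~0.1 cm3 tumor, groups of n = 5 received 15 mg/kg i.p. every 2 days. Docetaxel 15 mg/kg was the positive control. Tumor tissue stained with H&E or anti-Ki67 (1:500) overnight at 4 °C, HRP/DAB, hematoxylin counterstain, examined by microscopy.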

[6] = system: PC-3; test: Induction of apoptosis in human PC3 cells after 24 hrs by Annexin V-FITC/propidium iodide based flow cytometric analysis; assay type: functional, cell-based; method in brief: as §1
[7] = system: PC-3; test: Induction of autophagy in human PC3 cells assessed as upregulation of LC3 expression after 24 hrs by Western blot analysis; assay type: functional, cell-based
Method in brief: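 PC3 cells in RPMI 1640 with 10% FBS, treated at 50−70% confluence for a time course up to 24 h; DMSO vehicle control. Lysed in RIPA buffer; 40 μg protein run on SDS-PAGE, transferred to nitrocellulose, primary antibody overnight at 4 °C, HRP secondary 45 min, ECL detection. GAPDH or β-actin loading control.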

[8] = system: PC-3M; test: Antitumor activity against human PC3M-lluc-C6 cells xenografted in athymic Balb/c mouse assessed as tumor weight at 15 mg/kg, ip administered every 2 days for 18 days (reference value: 0.71 +/- 0.06 g); assay type: functional
[9] = system: PC-3; test: Induction of apoptosis in human in human PC3 cells assessed as reduction in cell viability in presence of caspase inhibitor by MTT assay
[10] = system: PC-3; test: Induction of cell cycle arrest in human PC3 cells assessed as accumulation in S phase at 0.5 uM after 24 hrs by […]propidium iodide based flow cytometric analysis (reference value: 21 to 31.6 %); assay type: functional
[11] = system: PC-3; test: Induction of apoptosis in human PC3 cells assessed as viable cells at 1 uM after 24 hrs by Annexin V-FITC/propidium iodide based flow cytometric analysis (reference value: 95.4 %); assay type: functional; settings: PC-3, 24 h, read-out: Activity; method in brief: as §1
[12] = system: PC-3; test: Induction of cell cycle arrest in human PC3 cells assessed as accumulation in S phase at 2 uM after 24 hrs by […]propidium iodide based flow cytometric analysis (reference value: 21 to 31.6 %); assay type: functional
[13] = system: PC-3; test: Induction of cell cycle arrest in human PC3 cells assessed as accumulation in G2 phase at 2 uM after 24 hrs by […]propidium iodide based flow cytometric analysis (reference value: 16.3 to 25 %); assay type: functional
[14] = system: PC-3; test: Growth inhibition of human PC3 cells at IC30 in presence of bortezomib by MTT assay; assay type: functional, cell-based
Method in brief: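 PC3 cells incubated with increasing concentrations of compound combined with a second agent (bortezomib or partner compound). Viability determined, combination index calculated: CI < 1 synergism, = 1 additive, > 1 antagonism.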

[15] = system: PC-3M; test: Induction of ER stress i in human PC3M-lluc-C6 cells xenografted in athymic Balb/c mouse assessed as increase in GRP78 protein levels at 15 mg/kg, ip administered every 2 days for 18 days by Western blot and immunohistochemical staining method; assay type: functional, organism-based
Method in brief: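 Tumor tissue from PC3M-luc-C6 xenografts in BALB/c-nu mice dosed 15 mg/kg i.p. every 2 days. GRP78 measured by Western blot and by immunohistochemistry (anti-GRP78 1:500 overnight at 4 °C, HRP/DAB, hematoxylin counterstain).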

[16] = system: PC-3; test: Induction of vacuolization in human PC3 cells in presence of CHX after 24 hrs by phase-contrast microscopic analysis; assay type: functional, cell-based
Method in brief: (§2)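 PC3 cells pretreated with 10 μM actinomycin D or 5 μM cycloheximide, then treated with agent for 24 h. Vacuolization imaged by phase-contrast microscopy; viability by MTT.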

[17] = system: PC-3; test: Induction of vacuolization in human PC3 cells in presence of AcT-D after 24 hrs by phase-contrast microscopic analysis; assay type: functional, cell-based; method in brief: as §2
[18] = system: PC-3; test: Induction of cell cycle arrest in human PC3 cells assessed as accumulation in G0/G1 phase at 0.5 uM after 24 hrs by […]propidium iodide based flow cytometric analysis (reference value: 43.5 to 62.5 %); assay type: functional
[19] = system: PC-3; test: Induction of endoplasmic reticulum derived cytoplasmic vacuole formation in human PC3 cells after 4 to 8 hrs by ER-tracker staining based fluorescence microscopy; assay type: functional, cell-based
Method in brief: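 PC3 cells incubated with vehicle or agent for 0, 4 or 8 h. They were then stained at 37 °C for 15 min with ER-Tracker (1:3000) plus 10 μg/mL Hoechst 33342, washed with PBS and imaged by fluorescence/confocal microscopy.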

[20] = system: PC-3; test: Induction of morphological changes in human PC3 cells assessed as formation of massive cytoplasmic vacuoles at 1 uM after 12 hrs by confocal microscopic analysis; assay type: functional, cell-based
[21] = system: K562; test: Cytotoxicity against human K562 cells assessed as cell growth inhibition after 24 hrs by MTT assay; assay type: functional, cell-based; settings: K562, 24 h
Method in brief: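 Cells seeded 24 h in RPMI 1640 + 10% FBS. RWPE-1 was kept in K-SFM with bovine pituitary extract and EGF. Cells then exposed to compounds for 24 h at 37 °C, 5% CO2, with DMSO vehicle and docetaxel as positive control. MTT added for 4 h, absorbance read at 570 nm. Triplicate runs, IC50 reported as mean of three experiments.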

SMILES: Cc1cc(C)cc(COc2cc3c(cc2OCc2cc(C)cc(C)c2)[C@@H]2C[C@H](O)C[C@@H](C)N2CC3)c1 (racemic)
- Activity [1]: inactive
- viability at 0.5 µM [2]: 95.3%
- inhibition in vivo at 15 mg/kg [3]: 40.5%
- Activity [4]: Active
- Activity [5]: Active
- Activity [6]: Dose-dependent effect
- Activity [7]: Active
- Activity [8]: 0.42 g
- Activity [9]: inactive
- Activity [10]: 16.1 - 21.3%
- viability at 1 µM [11]: 90%
- Activity [12]: 6.38 - 9.05%
- Activity [13]: 10.8 - 12.3%
- growth inhibition (GI) [14]: Active
- Activity [15]: Active
- Activity [16]: inactive
- Activity [17]: inactive
- Activity [18]: 63.8 - 70.2%
- Activity [19]: Active
- Activity [20]: Active
- IC50 [21]: 1440 nM
